Data published in ChEMBL document CHEMBL4184325, “Discovery of 4,7-Diamino-5-(4-phenoxyphenyl)-6-methylene-pyrimido[5,4- b]pyrrolizines as Novel Bruton's Tyrosine Kinase Inhibitors” (J Med Chem, 2018).
Blank lines part the entries; values can stand above or below the molecule they belong to.

What was measured:
[1] = biological target: Tyrosine-protein kinase BTK (Homo sapiens, UniProt Q06187); test: Inhibition of recombinant human BTK using Poly(Glu, Tyr) 4:1 as substrate after 1 hr by ELISA
[2] = Drug metabolism in human liver microsomes treated with (S)-N-(4-Amino-6-methylene-5-(4-phenoxyphenyl)-7,8-dihydro-6H-pyrimido[5,4-b]pyrrolizin-7-yl)acrylamide after 3 hrs; format: ADME, microsome
[3] = Drug metabolism in rat liver microsomes treated with (S)-N-(4-Amino-6-methylene-5-(4-phenoxyphenyl)-7,8-dihydro-6H-pyrimido[5,4-b]pyrrolizin-7-yl)acrylamide after 3 hrs; format: ADME, microsome
[4] = Drug metabolism in mouse liver microsomes treated with (S)-N-(4-Amino-6-methylene-5-(4-phenoxyphenyl)-7,8-dihydro-6H-pyrimido[5,4-b]pyrrolizin-7-yl)acrylamide after 3 hrs; format: ADME, microsome
[5] = test system: Rattus norvegicus; test: AUC (0 to infinity) in rat at 3 mg/kg, po; format: ADME, organism-based; design: dose 3 mg/kg, time infinity, route oral; conditions: in vivo
Summary of the method: (§1)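 Rats dosed orally at 3 mg/kg; vehicle DMSO, Tween 80, normal saline; values are the average of three determinations.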

[6] = test system: TMD8; test: Antiproliferative activity against human TMD8 cells after 72 hrs by MTT assay; format: functional, cell-based; conditions: TMD8, 72 h
Summary of the method: (§2)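 Cells grown in RPMI-1640 with FBS at 37 °C, 5% CO2. Seeded and grown 2 h, then treated with various concentrations in PBS solution, each in triplicate, and cultured a further 72 h. Viability read by MTT. IC50 from the Logit method, given as mean ± SD of three independent determinations.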

[7] = test system: Ramos; test: Antiproliferative activity against human Ramos cells after 72 hrs by MTT assay; format: functional, cell-based; summary of the method: as §2
[8] = test system: Mus musculus; test: Toxicity in CB17 SCID nude mouse xenografted with human TMD8 cells assessed as change in body weight at 25 mg/kg, po qd administered for 13 consecutive days measured during compound dosing up to day 17 post dose; format: organism-based; conditions: in vivo
[9] = Drug metabolism in rat liver microsomes treated with (S)-N-(4-Amino-6-methylene-5-(4-phenoxyphenyl)-7,8-dihydro-6H-pyrimido[5,4-b]pyrrolizin-7-yl)but-2-ynamide after 3 hrs; format: ADME, microsome
[10] = Drug metabolism in human liver microsomes treated with (S)-N-(4-Amino-6-methylene-5-(4-phenoxyphenyl)-7,8-dihydro-6H-pyrimido[5,4-b]pyrrolizin-7-yl)but-2-ynamide after 3 hrs; format: ADME, microsome
[11] = (§3) Oral bioavailability in rat at 3 mg/kg; format: ADME, organism-based; conditions: in vivo
Summary of the method: (§4)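 Rats were given compound at 1 mg/kg iv or 3 mg/kg po. Vehicle was DMSO, Tween 80 and normal saline. Values are the average of three determinations.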

[12] = Drug metabolism in mouse liver microsomes treated with (S)-N-(4-Amino-6-methylene-5-(4-phenoxyphenyl)-7,8-dihydro-6H-pyrimido[5,4-b]pyrrolizin-7-yl)but-2-ynamide after 3 hrs; format: ADME, microsome
[13] = test system: Rattus norvegicus; test: Volume of distribution at steady state in rat at 1 mg/kg, iv; format: ADME, organism-based; conditions: in vivo; summary of the method: as §4
[14] = test system: Rattus norvegicus; test: Half life in rat at 1 mg/kg, iv; format: ADME, organism-based; conditions: in vivo
Summary of the method: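 Rats given 1 mg/kg intravenously; vehicle DMSO, Tween 80, normal saline; values are the average of three determinations.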

[15] = Cmax in rat at 3 mg/kg, po; format: ADME, organism-based; design: dose 3 mg/kg, route oral; conditions: in vivo; summary of the method: as §1
[16] = Tmax in rat at 3 mg/kg, po; format: ADME, organism-based; conditions: in vivo; summary of the method: as §4
[17] = test system: Rattus norvegicus; test: as §3; format: ADME, organism-based; conditions: in vivo; summary of the method: as §4
[18] = Drug metabolism in mouse liver microsomes assessed as (S)-4-(4-(4,7-diamino-6-methylene-7,8-dihydro-6H-pyrimido[5,4-b]pyrrolizin-5-yl)phenoxy)phenol formation after 3 hrs; format: ADME, microsome
[19] = Drug metabolism in mouse liver microsomes assessed as (S)-N-(4-amino-5-(4-(4-hydroxyphenoxy)phenyl)-6-methylene-7,8-dihydro-6H-pyrimido[5,4-b]pyrrolizin-7-yl)but-2-ynamide formation after 3 hrs; format: ADME, microsome
[20] = Drug metabolism in rat liver microsomes assessed as (S)-N-(4-amino-5-(4-(4-hydroxyphenoxy)phenyl)-6-methylene-7,8-dihydro-6H-pyrimido[5,4-b]pyrrolizin-7-yl)but-2-ynamide formation after 3 hrs; format: ADME, microsome
[21] = Drug metabolism in mouse liver microsomes assessed as (S)-N-(4-amino-6-methylene-5-(4-phenoxyphenyl)-7,8-dihydro-6H-pyrimido[5,4-b]pyrrolizin-7-yl)-4-hydroxybut-2-ynamide formation after 3 hrs; format: ADME, microsome
[22] = Drug metabolism in rat liver microsomes assessed as (S)-N-(4-amino-6-methylene-5-(4-phenoxyphenyl)-7,8-dihydro-6H-pyrimido[5,4-b]pyrrolizin-7-yl)-4-hydroxybut-2-ynamide formation after 3 hrs; format: ADME, microsome
[23] = Drug metabolism in human liver microsomes assessed as (S)-N-(4-amino-6-methylene-5-(4-phenoxyphenyl)-7,8-dihydro-6H-pyrimido[5,4-b]pyrrolizin-7-yl)-4-hydroxybut-2-ynamide formation after 3 hrs; format: ADME, microsome
[24] = Drug metabolism in rat liver microsomes assessed as (S)-N-(4-amino-5-(4-(4-hydroxyphenoxy)phenyl)-6-methylene-7,8-dihydro-6H-pyrimido[5,4-b]pyrrolizin-7-yl)-4-hydroxybut-2-ynamide formation after 3 hrs; format: ADME, microsome
[25] = Drug metabolism in human liver microsomes assessed as (S)-N-(4-amino-5-(4-(4-hydroxyphenoxy)phenyl)-6-methylene-7,8-dihydro-6H-pyrimido[5,4-b]pyrrolizin-7-yl)-4-hydroxybut-2-ynamide formation after 3 hrs; format: ADME, microsome
[26] = Drug metabolism in rat liver microsomes assessed as (S)-N-(4-amino-5-(4-hydroxyphenyl)-6-methylene-7,8-dihydro-6H-pyrimido[5,4-b]pyrrolizin-7-yl)but-2-ynamide formation after 3 hrs; format: ADME, microsome
[27] = Drug metabolism in human liver microsomes assessed as (S)-N-(4-amino-5-(4-hydroxyphenyl)-6-methylene-7,8-dihydro-6H-pyrimido[5,4-b]pyrrolizin-7-yl)but-2-ynamide formation after 3 hrs; format: ADME, microsome
[28] = biological target: Tyrosine-protein kinase BTK (Homo sapiens, UniProt Q06187, C481S); test: Inhibition of recombinant full-length N-terminal His-tagged human BTK C481S mutant expressed in baculovirus infected Sf9 insect cells using Poly(Glu, Tyr) 4:1 as substrate after 1 hr by ELISA
[29] = biological target: Tyrosine-protein kinase Blk (Homo sapiens, UniProt P51451); test: Inhibition of partial length human BLK expressed in bacteria assessed as residual activity at 1 uM relative to control
Summary of the method: (§5)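 KINOMEscan competition binding panel of 468 kinases with compound at 1 μM. Result is % control = (test − positive control signal)/(DMSO negative − positive control signal) × 100.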

[30] = biological target: Receptor tyrosine-protein kinase erbB-4 (Homo sapiens, UniProt Q15303); test: Inhibition of partial length human ErbB4 expressed in bacteria assessed as residual activity at 1 uM relative to control; summary of the method: as §5
[31] = biological target: Dual specificity mitogen-activated protein kinase kinase; MEK1/2 (Homo sapiens) (UniProt P36507+Q02750); test: Inhibition of human MEK assessed as residual activity at 1 uM relative to control; format: protein assay; summary of the method: as §5
Dual specificity mitogen-activated protein kinase kinase; MEK1/2 (Homo sapiens), sequence (P36507 whole entry, looked up): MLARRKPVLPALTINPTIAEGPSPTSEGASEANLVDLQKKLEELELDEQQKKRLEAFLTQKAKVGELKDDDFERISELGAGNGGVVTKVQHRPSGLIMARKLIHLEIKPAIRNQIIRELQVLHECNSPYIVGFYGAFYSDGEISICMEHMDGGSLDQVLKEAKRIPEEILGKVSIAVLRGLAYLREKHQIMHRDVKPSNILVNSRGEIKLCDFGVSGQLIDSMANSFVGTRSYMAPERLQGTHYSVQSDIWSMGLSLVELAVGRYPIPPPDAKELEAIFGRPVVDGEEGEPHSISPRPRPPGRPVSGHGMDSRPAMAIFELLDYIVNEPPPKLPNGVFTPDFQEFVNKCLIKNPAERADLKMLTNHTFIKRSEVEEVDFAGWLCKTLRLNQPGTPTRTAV
Dual specificity mitogen-activated protein kinase kinase; MEK1/2 (Homo sapiens), sequence (Q02750 whole entry, looked up): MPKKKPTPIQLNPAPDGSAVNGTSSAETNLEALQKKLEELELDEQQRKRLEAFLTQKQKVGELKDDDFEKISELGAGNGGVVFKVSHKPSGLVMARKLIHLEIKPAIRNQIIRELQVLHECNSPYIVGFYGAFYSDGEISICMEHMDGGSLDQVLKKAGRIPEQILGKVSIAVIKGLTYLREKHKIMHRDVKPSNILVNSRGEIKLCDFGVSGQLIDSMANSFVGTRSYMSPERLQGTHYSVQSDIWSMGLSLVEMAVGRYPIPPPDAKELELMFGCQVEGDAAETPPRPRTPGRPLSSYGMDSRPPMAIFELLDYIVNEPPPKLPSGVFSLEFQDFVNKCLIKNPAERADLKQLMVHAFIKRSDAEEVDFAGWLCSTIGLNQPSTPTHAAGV

Tyrosine-protein kinase BTK (Homo sapiens, UniProt Q06187), sequence (Q06187 whole entry): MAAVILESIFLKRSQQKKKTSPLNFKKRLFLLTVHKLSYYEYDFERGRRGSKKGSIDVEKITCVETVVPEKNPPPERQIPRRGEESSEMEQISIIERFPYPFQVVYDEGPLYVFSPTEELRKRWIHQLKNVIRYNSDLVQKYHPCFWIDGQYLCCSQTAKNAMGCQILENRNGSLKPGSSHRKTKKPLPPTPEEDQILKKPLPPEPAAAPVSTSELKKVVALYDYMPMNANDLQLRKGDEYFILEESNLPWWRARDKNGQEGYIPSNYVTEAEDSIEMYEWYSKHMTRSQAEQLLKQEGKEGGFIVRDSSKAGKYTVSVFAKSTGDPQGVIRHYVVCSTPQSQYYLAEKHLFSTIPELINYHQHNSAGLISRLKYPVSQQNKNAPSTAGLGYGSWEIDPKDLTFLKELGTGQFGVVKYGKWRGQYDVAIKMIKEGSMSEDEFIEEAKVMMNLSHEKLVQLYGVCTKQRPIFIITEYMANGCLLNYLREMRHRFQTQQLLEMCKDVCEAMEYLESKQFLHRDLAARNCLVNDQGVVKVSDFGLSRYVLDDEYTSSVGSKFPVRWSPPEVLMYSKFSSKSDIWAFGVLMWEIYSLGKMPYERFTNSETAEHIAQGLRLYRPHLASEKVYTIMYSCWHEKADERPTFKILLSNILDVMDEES
Tyrosine-protein kinase BTK (Homo sapiens, UniProt Q06187, C481S), sequence (Q06187 2-659 C481S limits assumed): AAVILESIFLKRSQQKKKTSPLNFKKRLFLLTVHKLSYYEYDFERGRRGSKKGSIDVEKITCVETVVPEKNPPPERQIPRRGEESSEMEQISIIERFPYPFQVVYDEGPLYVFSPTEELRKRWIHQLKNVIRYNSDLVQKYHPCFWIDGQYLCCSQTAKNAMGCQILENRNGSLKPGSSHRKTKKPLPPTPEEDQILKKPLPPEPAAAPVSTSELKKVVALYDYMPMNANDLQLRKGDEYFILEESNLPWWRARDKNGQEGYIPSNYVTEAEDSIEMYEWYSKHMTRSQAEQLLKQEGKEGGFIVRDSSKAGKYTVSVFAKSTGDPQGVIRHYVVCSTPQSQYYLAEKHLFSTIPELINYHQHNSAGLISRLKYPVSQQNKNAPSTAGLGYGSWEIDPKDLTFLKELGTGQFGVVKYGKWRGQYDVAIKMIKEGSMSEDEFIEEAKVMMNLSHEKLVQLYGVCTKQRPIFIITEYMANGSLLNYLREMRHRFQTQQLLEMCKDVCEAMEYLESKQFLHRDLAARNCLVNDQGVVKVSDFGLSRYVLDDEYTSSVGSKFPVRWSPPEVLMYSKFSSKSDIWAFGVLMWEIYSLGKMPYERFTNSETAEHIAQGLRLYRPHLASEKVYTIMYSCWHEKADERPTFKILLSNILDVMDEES
Tyrosine-protein kinase Blk, sequence (P51451 2-505 limits assumed): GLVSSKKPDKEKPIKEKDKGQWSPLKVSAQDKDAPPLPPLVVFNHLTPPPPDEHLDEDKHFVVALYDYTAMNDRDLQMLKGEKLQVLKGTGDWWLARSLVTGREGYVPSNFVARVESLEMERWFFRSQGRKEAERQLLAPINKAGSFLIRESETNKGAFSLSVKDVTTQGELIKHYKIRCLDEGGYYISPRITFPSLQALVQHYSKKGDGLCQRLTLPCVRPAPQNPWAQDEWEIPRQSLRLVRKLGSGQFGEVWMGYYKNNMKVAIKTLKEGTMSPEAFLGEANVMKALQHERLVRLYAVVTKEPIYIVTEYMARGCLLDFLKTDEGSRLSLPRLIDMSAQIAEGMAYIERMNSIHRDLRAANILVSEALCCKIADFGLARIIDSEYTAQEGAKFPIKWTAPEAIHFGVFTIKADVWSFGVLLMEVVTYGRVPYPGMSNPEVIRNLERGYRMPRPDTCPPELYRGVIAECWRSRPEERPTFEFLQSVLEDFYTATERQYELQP
Receptor tyrosine-protein kinase erbB-4, sequence (Q15303 whole entry): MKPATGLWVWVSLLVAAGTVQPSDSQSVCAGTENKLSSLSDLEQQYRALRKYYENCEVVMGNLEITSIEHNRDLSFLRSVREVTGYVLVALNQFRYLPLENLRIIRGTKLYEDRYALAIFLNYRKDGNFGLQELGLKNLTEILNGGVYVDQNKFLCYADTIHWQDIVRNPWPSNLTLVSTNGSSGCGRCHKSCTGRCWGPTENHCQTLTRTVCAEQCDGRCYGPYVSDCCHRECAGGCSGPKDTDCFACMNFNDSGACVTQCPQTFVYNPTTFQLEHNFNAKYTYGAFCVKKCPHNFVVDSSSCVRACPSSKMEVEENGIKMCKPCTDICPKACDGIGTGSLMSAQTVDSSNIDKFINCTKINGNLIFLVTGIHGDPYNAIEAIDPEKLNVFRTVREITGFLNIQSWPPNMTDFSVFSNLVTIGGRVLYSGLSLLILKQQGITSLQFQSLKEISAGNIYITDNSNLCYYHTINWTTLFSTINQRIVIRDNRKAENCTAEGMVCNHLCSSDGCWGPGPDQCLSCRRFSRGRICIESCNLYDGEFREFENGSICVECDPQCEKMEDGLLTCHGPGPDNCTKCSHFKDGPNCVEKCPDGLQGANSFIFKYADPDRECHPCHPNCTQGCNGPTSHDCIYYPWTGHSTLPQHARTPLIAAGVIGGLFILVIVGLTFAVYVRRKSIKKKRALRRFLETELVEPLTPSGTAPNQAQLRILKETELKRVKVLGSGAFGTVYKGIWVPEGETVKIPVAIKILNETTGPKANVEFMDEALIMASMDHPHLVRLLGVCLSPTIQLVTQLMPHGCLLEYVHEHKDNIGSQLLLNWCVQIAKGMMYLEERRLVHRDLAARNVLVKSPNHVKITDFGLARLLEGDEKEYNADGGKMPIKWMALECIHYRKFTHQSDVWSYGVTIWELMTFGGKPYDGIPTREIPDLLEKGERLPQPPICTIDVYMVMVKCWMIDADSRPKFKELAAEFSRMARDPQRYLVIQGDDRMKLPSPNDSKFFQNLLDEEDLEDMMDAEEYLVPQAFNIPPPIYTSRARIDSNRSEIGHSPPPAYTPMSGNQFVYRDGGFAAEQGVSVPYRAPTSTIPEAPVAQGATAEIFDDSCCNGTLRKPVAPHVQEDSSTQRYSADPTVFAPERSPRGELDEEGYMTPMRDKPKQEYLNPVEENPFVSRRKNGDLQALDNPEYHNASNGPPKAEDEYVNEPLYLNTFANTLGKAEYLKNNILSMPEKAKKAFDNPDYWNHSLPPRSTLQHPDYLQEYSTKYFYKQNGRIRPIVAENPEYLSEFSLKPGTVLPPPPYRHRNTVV

Compound: C=CC(=O)NC1(C(=O)NC2Cn3c(c(-c4ccc(Oc5ccccc5)cc4)c4c(N)ncnc43)C2=C)CC1 (stereo not drawn)
- IC50 [1]: 23.8 nM

Compound: C=CC(=O)N[C@@H]1Cn2c(c(-c3ccc(C(=O)NCc4ccccn4)cc3)c3c(N)ncnc32)C1=C
- IC50 [1]: 3.1 nM

Compound: C=C1c2c(-c3ccc(Oc4ccccc4)cc3)c3c(N)ncnc3n2CC1NC(=O)/C=C/CN(C)C (stereo not drawn)
- IC50 [1]: 4.3 nM

Compound: C=CC(=O)N1CCC[C@@H](n2nc(-c3ccc(Oc4ccccc4)cc3)c3c(N)ncnc32)C1 [IBRUTINIB]
- AUC [5]: 57 ng·h/mL
- IC50 [6]: 10 nM
- IC50 [7]: 920 nM
- Activity [8]: Non-Toxic

Compound: C=C1c2c(-c3ccc(Oc4ccc(O)cc4)cc3)c3c(N)ncnc3n2C[C@H]1NC(=O)C#CCO
- Drug metabolism [9]: Metabolite_Detected
- Drug metabolism [10]: Metabolite_Detected

Compound: C=CC(=O)N[C@@H]1Cn2c(c(-c3ccc(O)cc3)c3c(N)ncnc32)C1=C
- Drug metabolism [2]: Metabolite_Detected
- Drug metabolism [3]: Metabolite_Detected

Compound: C=CC(=O)N[C@@H]1Cn2c(c(-c3ccc(C(=O)N[C@@H](COC)c4ccccn4)cc3)c3c(N)ncnc32)C1=C
- IC50 [1]: 4.3 nM

Compound: C=CC(=O)N[C@@H]1Cn2c(c(-c3ccc(C(=O)Nc4ccccn4)cc3)c3c(N)ncnc32)C1=C
- IC50 [1]: 0.5 nM
- bioavailability [11]: 8.24%
- IC50 [6]: 4 nM
- IC50 [7]: 14300 nM

Compound: C=C1c2c(-c3ccc(Oc4ccccc4)cc3)c3c(N)ncnc3n2C[C@H]1NC(=O)C#CCO
- Drug metabolism [12]: Metabolite_Detected
- Drug metabolism [9]: Metabolite_Detected
- Drug metabolism [10]: Metabolite_Detected

Compound: C=C1c2c(-c3ccc(Oc4ccccc4)cc3)c3c(N)ncnc3n2CC1N (stereo not drawn)
- IC50 [1]: > 1000 nM

Compound: C=CC(=O)N[C@@H](C)C(=O)NC1Cn2c(c(-c3ccc(Oc4ccccc4)cc3)c3c(N)ncnc32)C1=C (stereo partly drawn)
- IC50 [1]: 40.1 nM

Compound: C=C1c2c(-c3ccc(Oc4ccccc4)cc3)c3c(N)ncnc3n2CC1NC(=O)C#CC (racemic)
- IC50 [1]: 2.1 nM

Compound: C=C1c2c(-c3ccc(Oc4ccccc4)cc3)c3c(N)ncnc3n2C[C@H]1NC(=O)C=CO
- Drug metabolism [2]: Metabolite_Detected
- Drug metabolism [3]: Metabolite_Detected
- Drug metabolism [4]: Metabolite_Detected

Compound: C=C1c2c(-c3ccc(Oc4ccc(O)cc4)cc3)c3c(N)ncnc3n2C[C@H]1N
- Drug metabolism [3]: Metabolite_Detected
- Drug metabolism [4]: Metabolite_Detected
- Drug metabolism [12]: Metabolite_Detected

Compound: C=CC(=O)NCCC(=O)NC1Cn2c(c(-c3ccc(Oc4ccccc4)cc3)c3c(N)ncnc32)C1=C (stereo not drawn)
- IC50 [1]: 725 nM

Compound: C=CC(=O)NC1Cn2c(c(-c3ccc(Oc4ccccc4)cc3)c3c(N)ncnc32)C1=C (racemic)
- IC50 [1]: 2.8 nM
- IC50 [28]: 464 nM
- Activity [29]: < 1%
- Activity [30]: < 1%
- Activity [31]: < 1%

Compound: C=C1c2c(-c3ccc(Oc4ccccc4)cc3)c3c(N)ncnc3n2C[C@@H]1NC(=O)C#CC
- IC50 [1]: 3.3 nM

Compound: C=CC(=O)N[C@@H]1Cn2c(c(-c3ccc(Oc4ccc(F)cc4)cc3)c3c(N)ncnc32)C1=C
- IC50 [1]: 2.2 nM

Compound: C=CC(=O)N[C@@H]1Cn2c(c(-c3ccc(Oc4ccc(OC(F)(F)F)cc4)cc3)c3c(N)ncnc32)C1=C
- IC50 [1]: 3.5 nM

Compound: C=CC(=O)N[C@@H]1Cn2c(c(-c3ccc(Oc4ccc(C(C)(C)C)cc4)cc3)c3c(N)ncnc32)C1=C
- IC50 [1]: 3.7 nM

Compound: C=CC(=O)N[C@@H]1Cn2c(c(-c3ccc(Oc4ccc(C(F)(F)F)cc4)cc3)c3c(N)ncnc32)C1=C
- IC50 [1]: 7.4 nM

Next, values leading:

- Drug metabolism [2]: Metabolite_Detected
- Drug metabolism [3]: Metabolite_Detected
- Drug metabolism [4]: Metabolite_Detected
Compound: C=CC(=O)N[C@@H]1Cn2c(c(-c3ccc(Oc4ccc(O)cc4)cc3)c3c(N)ncnc32)C1=C

- IC50 [1]: 417 nM
Compound: CCC(=O)NC1CCc2c(-c3ccc(Oc4ccccc4)cc3)c3c(N)ncnc3n2C1 (stereo not drawn)

- IC50 [1]: 0.8 nM
Compound: C=CC(=O)N[C@@H]1Cn2c(c(-c3ccc(C(=O)Nc4cc(C(F)(F)F)ccn4)cc3)c3c(N)ncnc32)C1=C

- Drug metabolism [2]: Metabolite_Detected
- Drug metabolism [3]: Metabolite_Detected
- Drug metabolism [4]: Metabolite_Detected
Compound: C=C1c2c(-c3ccc(Oc4ccccc4)cc3)c3c(N)ncnc3n2C[C@H]1NC(=O)C(O)CO (stereo partly drawn)

- IC50 [1]: 23.6 nM
Compound: C=CC(=O)NCC(=O)NC1Cn2c(c(-c3ccc(Oc4ccccc4)cc3)c3c(N)ncnc32)C1=C (stereo not drawn)

- IC50 [1]: 50.4 nM
Compound: C=CC(=O)N[C@@H]1Cn2c(c(-c3ccc(C(=O)N[C@@H](C)c4ccccn4)cc3)c3c(N)ncnc32)C1=C

- Drug metabolism [9]: Metabolite_Detected
- Drug metabolism [10]: Metabolite_Detected
Compound: C=C1c2c(-c3ccc(O)cc3)c3c(N)ncnc3n2C[C@H]1NC(=O)C#CC

- IC50 [1]: 62.6 nM
Compound: C=C1c2c(-c3ccc(Oc4ccccc4)cc3)c3c(N)ncnc3n2CC1NC(=O)CC (stereo not drawn)

- IC50 [1]: 0.4 nM
- Vdss [13]: 1.39 L/kg
- t1/2 [14]: 32.4 min
- Cmax [15]: 340 ng/mL
- Tmax [16]: 15 min
- AUC [5]: 557 ng·h/mL
- F [17]: 35.8%
- Drug metabolism [18]: Metabolite_Detected
- Drug metabolism [19]: Metabolite_Detected
- Drug metabolism [20]: Metabolite_Detected
- Drug metabolism [21]: Metabolite_Detected
- Drug metabolism [22]: Metabolite_Detected
- Drug metabolism [23]: Metabolite_Detected
- Drug metabolism [24]: Metabolite_Detected
- Drug metabolism [25]: Metabolite_Detected
- Drug metabolism [26]: Metabolite_Detected
- Drug metabolism [27]: Metabolite_Detected
Compound: C=C1c2c(-c3ccc(Oc4ccccc4)cc3)c3c(N)ncnc3n2C[C@H]1NC(=O)C#CC

- IC50 [1]: 6.1 nM
Compound: C=CC(=O)N[C@H]1Cn2c(c(-c3ccc(Oc4ccccc4)cc3)c3c(N)ncnc32)C1=C

- Drug metabolism [12]: Metabolite_Detected
- Drug metabolism [9]: Metabolite_Detected
- Drug metabolism [10]: Metabolite_Detected
Compound: C=C1c2c(-c3ccc(Oc4ccc(O)cc4)cc3)c3c(N)ncnc3n2C[C@H]1NC(=O)C#CC
